The source made the active and inactive calls. The rule behind the calls is not given here.
Assays:
[1] = tested on: Simian immunodeficiency virus; test: Antiviral activity against SIV-induced syncytium in human CEM174 cells assessed as inhibition of virus-induced cytopathogenicity after 5 days; assay type: functional, organism-based; conditions: CEM174, 120 h
How it was run: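 CEM174 cells at 1 × 10⁵ cells/mL in 96-well format, infected with 100 TCID₅₀ SIV per well alongside serial dilutions of compound. Incubated 5 days at 37 °C, 5% CO₂, humidified. Syncytium (giant cell) formation scored microscopically. EC₅₀ = concentration protecting cells 50% against SIV cytopathogenicity.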

[2] = Cytotoxicity against mock-infected human CEM174 cells after 5 days by MTT assay; assay type: cell-based; conditions: read-out: TC50
How it was run: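 Uninfected CEM174 cells handled as in the antiviral assay (1 × 10⁵ cells/mL, compound dilutions, 5 days, 37 °C, 5% CO₂). Proliferation read by MTT reduction. TC₅₀ = concentration inhibiting cell proliferation by 50%.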

[3] = Therapeutic index, TC50 for human CEM174 cells to EC50 for SIV-induced syncytium in human CEM174 cells; assay type: cell-based; conditions: read-out: TI
How it was run: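 Ratio TC₅₀/EC₅₀. TC₅₀ comes from the MTT proliferation assay in uninfected CEM174 cells. EC₅₀ comes from microscopic scoring of syncytia in CEM174 cells infected with 100 TCID₅₀ SIV per well. Both were run over 5 days at 37 °C, 5% CO₂.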

[4] = biological target: Structural capsid protein (Human immunodeficiency virus 1) (UniProt Q76129); test: Binding affinity to HIV1 capsid protein assessed as viral capsid assembly rate at 1 mM by ultraviolet spectrophotometry (RVb= 60.56 +/- 3.77 milliOD/min)
Sequence of Structural capsid protein (Human immunodeficiency virus 1) (Q76129 as listed by the source): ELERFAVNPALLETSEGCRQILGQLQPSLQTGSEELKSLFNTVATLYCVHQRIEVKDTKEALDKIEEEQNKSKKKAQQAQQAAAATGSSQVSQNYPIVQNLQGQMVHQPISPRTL

[5] = biological target: Structural capsid protein (Human immunodeficiency virus 1) (UniProt Q76129); test: Binding affinity to HIV1 capsid protein assessed as inhibition of viral capsid assembly at 1 mM after 600 mins by turbidity-based ultraviolet spectrophotometry

For `COc1ccc(C(=O)N[C@@H](Cc2c[nH]cn2)C(=O)N/N=C/c2ccccc2)cc1`, the EC50 [1] was 0.56 µM, the CC50 at 120 h [2] was > 100 µM and the selectivity ratio [3] was > 179. For the same compound, the Activity (milli optical density/minute) [4] was 3.26 and the inhibition [5] was “Active”.
In the case of `COc1ccc(C(=O)N[C@H](C(=O)N/N=C/c2ccc(O)cc2)[C@@H](C)O)cc1`, the EC50 [1] is reported as 8.13 µM, the CC50 at 120 h [2] is reported as > 100 µM and the selectivity ratio [3] is reported as > 12.3. The Activity (milli optical density/minute) [4] was 24.9.
For `COc1ccc(C(=O)N[C@@H](Cc2c[nH]cn2)C(=O)N/N=C/c2ccc([N+](=O)[O-])cc2)cc1`, the EC50 [1] was 4.4 µM, the CC50 at 120 h [2] was > 100 µM and the selectivity ratio [3] was > 22.7. It also gave an Activity (milli optical density/minute) [4] of 12.6.
In the case of `COc1ccc(C(=O)N[C@@H](Cc2c[nH]cn2)C(=O)N/N=C/c2ccco2)cc1`, the EC50 [1] is reported as 8.44 µM, the CC50 at 120 h [2] is reported as > 100 µM and the selectivity ratio [3] is reported as > 11.8. The Activity (milli optical density/minute) [4] was 29.3.
In the case of `COc1ccc(C(=O)N[C@@H](Cc2c[nH]cn2)C(=O)N/N=C/c2ccc(Cl)cc2)cc1`, the EC50 [1] is reported as 3.27 µM, the CC50 at 120 h [2] is reported as > 100 µM and the selectivity ratio [3] is reported as > 30.6. It also gave an Activity (milli optical density/minute) [4] of 8.89.
In the case of `COc1ccc(C(=O)N[C@@H](Cc2c[nH]cn2)C(=O)N/N=C/c2ccc(O)cc2)cc1`, the EC50 [1] is reported as 3.18 µM, the CC50 at 120 h [2] is reported as > 100 µM and the selectivity ratio [3] is reported as > 31.4. For the same compound, the Activity (milli optical density/minute) [4] was 24.7.
In the case of `COc1ccc(C(=O)N[C@@H](Cc2ccc(O)cc2)C(=O)N/N=C/c2ccc(C)cc2)cc1`, the EC50 [1] is reported as 5.21 µM, the CC50 at 120 h [2] is reported as 41.1 µM and the selectivity ratio [3] is reported as 7.9. It also gave an Activity (milli optical density/minute) [4] of 20.4.
With `COc1ccc(C(=O)N[C@@H](Cc2ccc(O)cc2)C(=O)N/N=C/c2ccccc2)cc1` the EC50 [1] was 4.61 µM, the CC50 at 120 h [2] was > 100 µM and the selectivity ratio [3] was > 21.7. The Activity (milli optical density/minute) [4] was 32.5.
With `Cc1ccc(S(=O)(=O)C[C@@H](Cc2ccccc2)C(=O)N/N=C/c2ccc3c(c2)OCO3)cc1` the EC50 [1] was 0.17 µM.
With `COc1ccc(C(=O)N[C@H](C(=O)N/N=C/c2ccc(C)cc2)[C@H](C)O)cc1` the EC50 [1] was 8.17 µM, the CC50 at 120 h [2] was > 100 µM and the selectivity ratio [3] was > 12.2. For the same compound, the Activity (milli optical density/minute) [4] was 11.9.
With `CC[C@@H](C)[C@H](NC(=O)c1ccc(OC)cc1)C(=O)N/N=C/c1ccccc1` the EC50 [1] was 7.65 µM, the CC50 at 120 h [2] was 77.9 µM and the selectivity ratio [3] was 10.2. For the same compound, the Activity (milli optical density/minute) [4] was 25.4.
In the case of `CC[C@@H](C)[C@H](NC(=O)c1ccc(OC)cc1)C(=O)N/N=C/c1ccc(C)cc1`, the EC50 [1] is reported as 13.9 µM, the CC50 at 120 h [2] is reported as > 100 µM and the selectivity ratio [3] is reported as > 7.2. For the same compound, the Activity (milli optical density/minute) [4] was 33.4 and the inhibition [5] was “inactive”.
In the case of `COc1ccc(C(=O)N[C@@H](C)C(=O)N/N=C/c2ccccc2)cc1`, the EC50 [1] is reported as 6.41 µM, the CC50 at 120 h [2] is reported as > 100 µM and the selectivity ratio [3] is reported as > 15.6.
With `COc1ccc(C(=O)N[C@@H](Cc2ccc(O)cc2)C(=O)N/N=C/c2ccco2)cc1` the EC50 [1] was 9.03 µM, the CC50 at 120 h [2] was 30.6 µM and the selectivity ratio [3] was 3.38. It also gave an Activity (milli optical density/minute) [4] of 19.1.
In the case of `COc1ccc(C(=O)N[C@H](C(=O)N/N=C/c2ccccc2)[C@H](C)O)cc1`, the EC50 [1] is reported as 0.77 µM, the CC50 at 120 h [2] is reported as > 100 µM and the selectivity ratio [3] is reported as > 130. It also gave an Activity (milli optical density/minute) [4] of 21.4.
In the case of `COc1ccc(C(=O)N[C@@H](Cc2ccc(O)cc2)C(=O)N/N=C/c2ccc(O)cc2)cc1`, the EC50 [1] is reported as 7.81 µM, the CC50 at 120 h [2] is reported as > 100 µM and the selectivity ratio [3] is reported as > 12.8. It also gave an Activity (milli optical density/minute) [4] of 8.77.
In the case of `COc1ccc(/C=N/NC(=O)[C@H](Cc2c[nH]cn2)NC(=O)c2ccc(OC)cc2)cc1`, the EC50 [1] is reported as 0.41 µM, the CC50 at 120 h [2] is reported as > 100 µM and the selectivity ratio [3] is reported as > 244. For the same compound, the Activity (milli optical density/minute) [4] was 3.58 and the inhibition [5] was “Active”.
With `CC[C@@H](C)[C@H](NC(=O)c1ccc(OC)cc1)C(=O)N/N=C/c1ccc(O)cc1` the EC50 [1] was 4.15 µM, the CC50 at 120 h [2] was > 100 µM and the selectivity ratio [3] was > 24.1. The Activity (milli optical density/minute) [4] was 30.1.
For `COc1ccc(C(=O)N[C@H](C(=O)N/N=C/c2ccc(Cl)cc2)[C@@H](C)O)cc1`, the EC50 [1] was 4.98 µM, the CC50 at 120 h [2] was > 100 µM and the selectivity ratio [3] was > 20.1. The Activity (milli optical density/minute) [4] was 49.5.
With `COc1ccc(C(=O)N[C@@H](Cc2c[nH]cn2)C(=O)N/N=C/c2ccc(C)cc2)cc1` the EC50 [1] was 1.55 µM, the CC50 at 120 h [2] was > 100 µM and the selectivity ratio [3] was > 64.5. The Activity (milli optical density/minute) [4] was 6.05.
With `CCC(C)[C@H](NC(=O)c1ccc(OC)cc1)C(=O)N/N=C/c1ccc(Cl)cc1` (mixture of isomers) the EC50 [1] was 8.1 µM, the CC50 at 120 h [2] was > 100 µM and the selectivity ratio [3] was > 12.3. It also gave an Activity (milli optical density/minute) [4] of 10.2.
With `COc1ccc(C(=O)N[C@H](C(=O)N/N=C/c2ccccc2)C(C)C)cc1` the EC50 [1] was 4.08 µM, the CC50 at 120 h [2] was > 100 µM and the selectivity ratio [3] was > 24.5.
`COc1ccc(C(=O)N[C@@H](Cc2ccc(O)cc2)C(=O)N/N=C/c2ccc(Cl)cc2)cc1` showed an EC50 [1] of 14.9 µM, a CC50 at 120 h [2] of 40 µM and a selectivity ratio [3] of 2.69. The Activity (milli optical density/minute) [4] was 24.3 and the inhibition [5] was “inactive”.
With `CC[C@@H](C)[C@H](NC(=O)c1ccc(OC)cc1)C(=O)N/N=C/c1ccco1` the EC50 [1] was 1.7 µM, the CC50 at 120 h [2] was > 100 µM and the selectivity ratio [3] was > 58.8. It also gave an Activity (milli optical density/minute) [4] of 5.82.

From ChEMBL document CHEMBL1157643, “SAR and molecular mechanism study of novel acylhydrazone compounds targeting HIV-1 CA” (Bioorg Med Chem, 2010)
